Test results: ChEMBL document CHEMBL1141650, “Antitumor polycyclic acridines. 20. Search for DNA quadruplex binding selectivity in a series of 8,13-dimethylquino[4,3,2-kl]acridinium salts: telomere-targeted agents” (J Med Chem, 2008)

Experiments:
[1] = Growth inhibition of human NCI60 cells after 2 days; assay type: functional
Salmonidae [2] = assay: Binding affinity to salmon testis duplex genomic DNA by fluorescence titration method
In short: (§1)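 Fluorescence titration, read as ligand fluorescence quenching on DNA binding. Quadruplex was d[AG3(TTAGGG)3] and duplex ST-DNA. K came from a model fit to the titration data, and the ratio was taken as quadruplex K over duplex K.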

[3] = Selectivity index, ratio of GI50 for human NCI60 cells to IC50 for telomerase by TRAP assay; assay type: functional
Homo sapiens [4] = species on record: Homo sapiens; assay: Binding affinity to quadruplex human telomeric sequence d[AG3(TTAGGG3) by surface plasmon resonance method
In short: (§2)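 SPR in 10 mM HEPES pH 7.4 with 200 mM KCl, 3 mM EDTA, 0.005% surfactant P20. Quadruplex was human telomeric d[AG3(TTAGGG)3] and duplex the alternating GC eight base pair hairpin d[(CG)8]. Equilibrium binding constants K were determined, and the ratio taken as quadruplex K over duplex K.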

Homo sapiens [5] = species on record: Homo sapiens; assay: Binding affinity to quadruplex human telomeric sequence d[AG3(TTAGGG3) by fluorescence titration method; in short: as §1
[6] = Inhibition of telomerase by TRAP assay
[7] = Ratio of binding constant K for G-quadruplex human telomeric sequence d[AG3(TTAGGG3) to binding constant K for duplex DNA d[(CG)8] by surface plasmon resonance method; in short: as §2
[8] = Binding affinity to duplex DNA d[(CG)8] by surface plasmon resonance method; in short: as §2
[9] = Ratio of binding constant K for G-quadruplex human telomeric sequence d[AG3(TTAGGG3) to binding constant K for salmon testis duplex genomic DNA by fluorescence titration method; in short: as §1
Salmonidae [10] = assay: Binding affinity to salmon testis DNA by UV titration
In short: (§3)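 UV absorbance titration following the bathochromic shift on duplex binding. Data were fitted to one binding mode or to two (strong Ks and weak Kw) modes.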

[11] = Binding affinity to poly[dG].poly[dC] by UV titration; in short: as §3
Salmonidae [12] = assay: Increase in melting temperature of salmon testis DNA
[13] = Binding affinity to poly[dA].poly[dT] by UV titration; in short: as §3
[14] = Binding affinity to poly[dG-dC]2 by UV titration; in short: as §3
[15] = Stability of F21T DNA quadruplex sequence d[G3(T2AG3)3] assessed as thermal denaturation by FRET analysis
In short: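 FRET melting of F21T, d[G3(T2AG3)3] labelled with 5′ fluorescein and 3′ tamra, with compound at 1 µM. Lithium chloride buffer held sodium at 10 mM. Tm was taken where normalized fluorescence equalled 0.5, and ∆Tm as the ligand-induced change.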

[16] = Binding affinity to poly[dA-dT]2 by UV titration; in short: as §3
Homo sapiens [17] = species on record: Homo sapiens; assay: Stabilization of G-quadruplex in human cmyc Pu27 DNA sequence assessed as decrease in full length product at less than 1 uM by Taq polymerase arrest assay relative to G-quadruplex arrest; parameters: scale not given: the % may be the effect or the level left
In short: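 Taq polymerase arrest: the quadruplex-forming sequence sat in a cassette template, and a radiolabeled primer was extended by the polymerase. Full-length (77-mer) and arrest product bands were quantified and their ratio plotted against drug concentration. IC50 was the concentration giving 50% decrease in full-length product relative to arrest products.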

Structure (SMILES) | K (Salmonidae [2]) | K (Homo sapiens [5]) | IC50 [6] [µM] | Ratio [9] | ΔTm [15] [°C] | GI50 ([1]; Homo sapiens, NCI60, 48 h) [µM] | Selectivity index [3] | other results
Cc1cc2c3c([n+](C)c4ccc(Cl)cc4c3c1)-c1cc(Cl)ccc1N2C | – | – | – | – | – | 4.71 | – | –
CN1c2ccccc2-c2c3c1cccc3c1ccc(NC(=O)c3ccccc3)cc1[n+]2C | – | – | – | – | – | 6.61 | – | –
CCCCCCCCCCCC(=O)Nc1ccc2c3cccc4c3c([n+](C)c2c1)-c1ccccc1N4C | – | – | – | – | – | 0.54 | – | –
c1ccc2c(c1)Nc1cccc3cc4[n+](c-2c13)CCC4 | – | – | – | – | – | 0.09 | – | –
CC(=O)OCCCc1cc2c3c([n+](C)c4ccc(CCCOC(C)=O)cc4c3c1)-c1ccccc1N2C | 0.94 10^5/M | 1.6 10^5/M | – | 1.7 | 0.5 | – | – | K (Homo sapiens [4]): 2.4 10^5/M; Ratio [7]: 1.4; K [8]: 1.7 10^5/M
CN1c2ccccc2-c2c3c1cccc3c1cc(/C=C/C(=O)N3CCOCC3)ccc1[n+]2C | 0.31 10^5/M | 3.2 10^5/M | 0.37 | 10.3 | 4.5 | 67.6 | – | K (Homo sapiens [4]): 71 10^5/M; Ratio [7]: 2.8; K [8]: 25 10^5/M; Activity (Homo sapiens [17]): 50%
CCOC(=O)Nc1ccc2c3cccc4c3c([n+](C)c2c1)-c1ccccc1N4C | – | – | – | – | – | 0.66 | – | –
COc1cc(NS(C)(=O)=O)ccc1Nc1c2ccccc2nc2ccccc12 | – | – | – | – | 0 | – | – | –
COc1cc2c3c([n+](C)c4ccccc4c3c1)-c1ccc(Cl)cc1N2C | – | – | – | – | – | 0.75 | – | –
COc1cc2c3c([n+](C)c4ccccc4c3c1)-c1ccc(/C=C/C(=O)N3CCOCC3)cc1N2C (stereo in doubt; 9t) | – | – | – | – | – | – | – | GI50 [1]: > 100 µM
CNc1ccc2c3cccc4c3c([n+](C)c2c1)-c1ccccc1N4C | – | – | – | – | – | 0.46 | – | –
COc1cc2c3c([n+](C)c4ccccc4c3c1)-c1ccc(/C=C/C(=O)N3CCOCC3)cc1N2C (stereo in doubt; 9r) | – | – | – | – | – | – | – | GI50 [1]: 43.6 µM
CCCCC(=O)Nc1ccc2c3cccc4c3c([n+](C)c2c1)-c1ccccc1N4C | – | – | – | – | – | 1 | – | –
CN1c2ccccc2-c2cccc3nc4ccccc4c1c23 | – | – | – | – | – | 0.32 | – | –
CN1c2ccccc2-c2c3c1cc(/C=C/C(=O)N1CCOCC1)cc3c1cc(Cl)ccc1[n+]2C | – | – | – | – | – | 12.3 | – | –
COC(=O)/C=C/c1ccc2c(c1)N(C)c1cc(OC)cc3c1c-2[n+](C)c1ccccc31 | – | – | – | – | – | 4.57 | – | –
Nc1ccc2c(c1)Nc1c3ccccc3nc3cccc-2c13 | – | – | – | – | – | 1.48 | – | –
COC(=O)CCCCC(=O)Nc1ccc2c3cccc4c3c([n+](C)c2c1)-c1ccccc1N4C.[I-] | 0.68 10^5/M | 10 10^5/M | 0.21 | 14.7 | – | 6.02 | 27 | –
c1cc2c3c(c1)-c1cccc4nc5ccccc5c(c14)N3CC2 | – | – | – | – | – | 0.06 | – | –

Continued, in another order:

K (Salmonidae [2]) | K (Homo sapiens [5]) | IC50 [6] [µM] | Ratio [9] | ΔTm [15] [°C] | Structure (SMILES) | GI50 ([1]; Homo sapiens, NCI60, 48 h) [µM] | Selectivity index [3] | other results
0.83 10^5/M | 1.9 10^5/M | 0.73 | 2.3 | – | CN1c2ccccc2-c2c3c1cccc3c1ccc(N(C)S(=O)(=O)c3ccc(F)cc3)cc1[n+]2C.[I-] | 10 | 14 | K (Homo sapiens [4]): 48 10^5/M; Ratio [7]: 2.8; K [8]: 17 10^5/M
0.56 10^5/M | 2.7 10^5/M | 0.33 | 4.8 | 8 | Cc1cc2c3c([n+](C)c4ccc(F)cc4c3c1)-c1cc(F)ccc1N2C | – | – | K (Salmonidae [10]): 2 10^5/M; K [11]: 1 10^6/M; K (Homo sapiens [4]): 110 10^5/M; Tm (Salmonidae [12]): 10.8 °C; K [13]: 8 10^4/M; K [14]: 6 10^6/M; K [16]: 6 10^5/M; Ratio [7]: 32.3; K [8]: 3.4 10^5/M; Activity (Homo sapiens [17]): 50%
1.1 10^5/M | 6.7 10^5/M | 0.26 | 6 | 5 | CN1c2ccccc2-c2c3c1cccc3c1cc(Cl)ccc1[n+]2C.[I-] | 3.16 | 12 | –
1.2 10^5/M | 11 10^5/M | 0.23 | 9.2 | – | CN1c2ccccc2-c2c3c1cccc3c1ccc(NC(=O)C(C)(C)C)cc1[n+]2C.[I-] | 3.3 | 14 | –
– | – | 1.86 | – | – | CN1c2ccccc2-c2c3c1cccc3c1ccc(N)cc1[n+]2C.[I-] | 3.55 | 1.9 | –
– | – | – | – | 3.8 | CN(C)c1ccc2c3cccc4c3c([n+](C)c2c1)-c1ccccc1N4C | 0.28 | – | –
– | – | 0.74 | – | 2 | COS(=O)(=O)[O-].Cc1cc2c3c([n+](C)c4ccccc4c3c1)-c1ccccc1N2C | 1.29 | 1.7 | –
0.71 10^5/M | 0.91 10^5/M | 1.55 | 1.3 | 2.8 | CN1c2ccccc2-c2c3c1cccc3c1ccccc1[n+]2C.[I-] | 7.58 | 4.8 | –
0.63 10^5/M | 3.7 10^5/M | 0.38 | 5.9 | 10 | CC(=O)Nc1ccc2c3cccc4c3c([n+](C)c2c1)-c1ccccc1N4C.[I-] | – | 32 | K (Homo sapiens [4]): 240 10^5/M; Ratio [7]: 63; K [8]: 3.8 10^5/M; Activity (Homo sapiens [17]): 50%
2.2 10^5/M | 6.4 10^5/M | 0.28 | 2.9 | 9 | COc1cc2c3c([n+](C)c4ccc(Cl)cc4c3c1)-c1ccccc1N2C.[I-] | 0.74 | 2.6 | –
– | – | 2 | – | 0 | CCN1c2ccccc2-c2c3c1cc(C)cc3c1ccccc1[n+]2CC.[I-] | 1.1 | 0.6 | –
2.4 10^5/M | – | 0.25 | – | 7 | COS(=O)(=O)[O-].Cc1ccc2c(c1)-c1c3c(cc(C)cc3c3cc(C)ccc3[n+]1C)N2C | – | 1.6 | K (Salmonidae [10]): 8 10^6/M; K [11]: 1 10^6/M; K (Homo sapiens [4]): 74 10^5/M; K [13]: 4 10^6/M; K [14]: 1.2 10^6/M; K [16]: 4 10^5/M; Ratio [7]: 13.7; K [8]: 5.4 10^5/M; Activity (Homo sapiens [17]): 50%
0.53 10^5/M | 3.1 10^5/M | 0.41 | 5.8 | – | CC(=O)Nc1ccc2c(c1)c1cccc3c1c([n+]2C)-c1ccccc1N3C.[I-] | 81.3 | 195 | K (Homo sapiens [4]): 250 10^5/M; Ratio [7]: 57; K [8]: 4.4 10^5/M
0.7 10^5/M | 6 10^5/M | 0.31 | 8.6 | – | CN1c2ccccc2-c2c3c1cccc3c1ccc(NC(=O)C(F)(F)F)cc1[n+]2C.[I-] | 2.2 | 7 | K (Homo sapiens [4]): 130 10^5/M; Ratio [7]: 34.2; K [8]: 3.8 10^5/M
